An excerpt weighted towards active compounds, which were near 3.8% of everything screened.
BB579 growth dn: chemicals that inhibit yeast BB579 growth in restrictive medium (lifespan-shortening candidates) | S. cerevisiae BB579 growth, OD615, 48 h | inhibition, % at 10 µM | 0.51% of 140,000 active | AID 804;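 active = inhibition above a set limit, 3 SD over the mean compound inhibition, cut at about 44% in these data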
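Test system: DeaD yeast strain BB579 / Buffer or medium: restrictive glucose-based CSMM-D medium / Doses: single 10 µM dose / Schedule: 4 h cell preincubation, 48 h compound exposure, 30 °C humidified / Technique: culture absorbance at 615 nm / Controls: amphotericin B positive control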
RAM network inh: inhibitors of the yeast RAM network; 1.8% of 190,000 active; S. cerevisiae dse1pr::URA3 reporter, 5-FOA growth OD615, 2 d; analog-sensitive cbk1-as2 kinase mutant strain; inhibition, % at 50 µM;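 active = inhibition above a set limit, 3 SD over mean compound inhibition, cut at about 8.4% in these data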;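 also: 0% = DMSO-only wells with no growth and 100% = 10 µM 1-NA-PP1 full growth; inhibition rescues growth on 5-FOA so higher OD means more RAM inhibition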
Yeast lifespan up: yeast lifespan extension. S. cerevisiae growth with nicotinamide, OD615; deaD strain in restrictive glucose medium. inhibition of the nicotinamide effect, % at 10 µM. 0.68% of 130,000 active. AID 775;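 active = inhibition above a set limit, placed 3 SD over the median of all compounds, cut at about 26% in these data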;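 also: 0% = nicotinamide-treated wells and 100% = cells grown without nicotinamide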
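Measured by: optical density (absorbance) at 615 nm; System: modified budding yeast, DeaD strain; Medium: restrictive CSMM-D dextrose medium; Timing: 4 h preincubation then 48 h treatment at 30 °C.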
Measles CPE: protection of cells from measles virus | Measles virus-infected cells, CPE protection, absorbance | protection (pct of control), % at 4 µM | 1.5% of 140,000 active | AID 841; in the data active = protection mostly above about 24%, no sharp cut-off; inactive = mostly below about 26%
RAM 5-FOA: restores 5-FOA growth of efflux-deficient yeast | shares compounds with RAM network inh | S. cerevisiae efflux-deficient reporter strain, 5-FOA growth OD615, 2 days | max inhibition, % | 1,200 tested, under 10 active; call rule not given here;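 also: plate controls were vehicle for no effect and reference inhibitor for full effect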
Active calls of the source: *.

NC(=O)CSc1nnc(CSc2ncccn2)n1-c1ccccc1 was read as RAM network inh 1.8.
CCOC(=O)c1cc(-c2ccccc2)sc1NC(=O)C(C)OC(=O)c1cccnc1OCC (stereo not drawn) was read as BB579 growth dn -13.9, RAM network inh 12.0*, Yeast lifespan up 3.5, Measles CPE 9.3 and RAM 5-FOA 6.2.
Screening Oc1ccc(F)c2cccnc12 returned RAM network inh 0.1.
For CCCCN(CCCC)c1nc2ccccc2nc1C(C#N)C(=O)NCCCOC (stereo not drawn) the results were BB579 growth dn -38.4, RAM network inh 14.8*, Yeast lifespan up 1.5, Measles CPE 4.2 and RAM 5-FOA 5.2.
For NC(=O)CSc1nc2ccccc2c(=O)n1Cc1ccco1 the results were BB579 growth dn -11.9, RAM network inh 1.9 and Measles CPE 3.2.
Screening O=C(CSc1nnc(SCc2ccc(Cl)cc2)s1)c1ccc2c(c1)OCO2 returned BB579 growth dn -53.3, RAM network inh 16.3*, Yeast lifespan up 9.3, Measles CPE 14.3 and RAM 5-FOA 1.8.
Screening CCCN(CCC)c1nc2ccccc2nc1C(C#N)C(=O)OC(C)COC (stereo not drawn) returned BB579 growth dn -19.5, RAM network inh 12.7*, Yeast lifespan up 13.9, Measles CPE 27.6 and RAM 5-FOA 1.8.
Screening C=CCN1C(=O)/C(=C/c2ccc(OC(C)=O)c(OCC)c2[N+](=O)[O-])SC1=S returned RAM network inh 11.6* and RAM 5-FOA 2.0.
`COc1ccc(S(=O)(=O)N(CC(=O)O)c2ccc(C)cc2)cc1` gave BB579 growth dn 10.6, RAM network inh 1.0, Yeast lifespan up -10.6 and Measles CPE 3.5.
Screening COc1ccccc1OCC(=O)N(Cc1nc(-c2ccccc2)no1)C1CCCCC1 returned BB579 growth dn -46.8, RAM network inh 12.9*, Yeast lifespan up -0.8, Measles CPE 3.3 and RAM 5-FOA 2.5.

Screening results deposited in PubChem BioAssay by several laboratories.
